Measured values as given in article PMC5586474 (Journal of the American Heart Association: Cardiovascular …, 2017).
Each block holds one molecule with its values, some of them ahead of it.

Columns and labels:
rat mesenteric arteries [1] = conditions: isolated mesenteric rat arteries; cited from earlier work
α1‐AR = assay: PE‐induced IP3 production; assay type: cell-based, human; conditions: 1 μmol/L PE; for effect of α1‐AR antagonist on PE‐induced IP3 production: antagonist 10 μmol/L, 30 minutes, 37°C, Figure 5E
ACKR3:CXCR4 = assay: PLA, ACKR3:CXCR4 interaction in hVSMCs; assay type: cell-based, human; conditions: peptide 10 μmol/L, 30 minutes, 37°C; vs vehicle; Figure 8B; n=3
Method in brief: (§1)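 hVSMCs got vehicle or test peptide (10 μmol/L, 30 min, 37°C), were washed, fixed in 4% PFA (15 min, RT) and blocked overnight at 4°C in 3% BSA/PBS. Receptor‐specific primaries (1:500) ran 105 min at 37°C, then PLA probes (1:5) 60 min, ligation 30 min and amplification 100 min, all at 37°C. DAPI‐mounted spots were counted per cell from 10 images per condition per experiment.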

ACKR3:α1A‐AR = assay: PLA, ACKR3:α1A‐AR interaction in hVSMCs; assay type: cell-based, human; conditions: peptide 10 μmol/L, 30 minutes, 37°C; vs vehicle; Figure 8B; n=3
Method in brief: as §1

CXCR4:α1D‐AR = assay: PLA, CXCR4:α1D‐AR interaction in hVSMCs; assay type: cell-based, human; conditions: peptide 10 μmol/L, 30 minutes, 37°C; vs vehicle; Figure 8B; n=3
Method in brief: as §1

ACKR3:α1D‐AR = assay: PLA, ACKR3:α1D‐AR interaction in hVSMCs; assay type: cell-based, human; conditions: peptide 10 μmol/L, 30 minutes, 37°C; vs vehicle; Figure 8B; n=3
Method in brief: as §1

ACKR3:α1B‐AR = assay: PLA, ACKR3:α1B‐AR interaction in hVSMCs; assay type: cell-based, human; conditions: peptide 10 μmol/L, 30 minutes, 37°C; vs vehicle; Figure 8B; n=3
Method in brief: as §1

α1b‐AR = assay: PRESTO‐Tango β‐arrestin 2 recruitment assay for α1b‐AR; assay type: cell-based; conditions: PE plus 10 μmol/L TM peptide; HTLA cells, overnight, 37°C; Figure 9C; n=3
Method in brief: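 HTLA cells were transfected with the α1B‐AR‐Tango plasmid (1.5 μg, Lipofectamine 3000). The next day they were replated at 1×10⁵/well on poly‐L‐lysine and left to attach for ≥4 h. PE ± 10 μmol/L test peptide, made at twice final concentration in medium, was added 1:1 and incubated overnight at 37°C. Luminescence was read with Bright‐Glo in HBSS/20 mmol/L HEPES, as % of RLU at […].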

CXCR4:α1B‐AR = assay: PLA, CXCR4:α1B‐AR interaction in hVSMCs; assay type: cell-based, human; conditions: peptide 10 μmol/L, 30 minutes, 37°C; vs vehicle; Figure 8B; n=3
Method in brief: as §1

ACKR3 = ACKR3 (Homo sapiens, UniProt P25106); assay: PRESTO‐Tango β‐arrestin 2 recruitment assay for ACKR3; assay type: cell-based; conditions: HTLA cells, overnight, 37°C, n=3
Sequence of ACKR3 (P25106 whole entry): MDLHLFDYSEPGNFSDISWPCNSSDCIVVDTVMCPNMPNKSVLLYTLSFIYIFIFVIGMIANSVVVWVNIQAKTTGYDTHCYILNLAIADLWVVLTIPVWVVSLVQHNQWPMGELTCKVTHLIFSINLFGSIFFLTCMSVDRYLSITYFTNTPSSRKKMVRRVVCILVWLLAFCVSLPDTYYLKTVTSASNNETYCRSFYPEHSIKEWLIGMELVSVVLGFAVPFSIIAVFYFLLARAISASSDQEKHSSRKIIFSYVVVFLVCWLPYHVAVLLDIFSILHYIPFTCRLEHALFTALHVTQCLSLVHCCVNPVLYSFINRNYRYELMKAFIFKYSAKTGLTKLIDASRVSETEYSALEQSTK

rat mesenteric arteries [2] = assay: Pressure myography, PE‐induced vasoconstriction of isolated mesenteric arteries; set-up: species or system rat (Sprague‐Dawley); conditions: TM peptide 100 μmol/L vs vehicle; 80 mm Hg; Figure 9G; n=3
Method in brief: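 Mesenteric arteries from male Sprague-Dawley rats (isoflurane 3.5% anaesthesia) kept in bicarbonate salt buffer (130 mmol/L NaCl, 4.7 mmol/L KCl, 5.5 mmol/L d-glucose, 1.16 mmol/L CaCl₂), gassed 95% O₂/5% CO₂, 37°C. Vessels pressurized to 80 mm Hg, pretreated with vehicle or test peptide (10 or 100 μmol/L). Cumulative PE added to bath; dose-response curves fitted by nonlinear regression.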

Molecule: CXCL12: natural ACKR3 agonist; cognate ligand of CXCR4 and ACKR3, from Protein Foundry
effect on PE‐induced vasoconstriction (rat mesenteric arteries [1]): attenuates PE‐induced vasoconstriction
CXCL12 effect on PE‐induced signaling in the presence of the TM2 peptide (α1‐AR; hVSMCs, TM2 10 μmol/L plus CXCL12 1 μmol/L, Figure 9E): did not enhance PE‐induced signaling

Molecule: COc1ccccc1N1CCN(CCN2C(=O)CC3(CCCC3)CC2=O)CC1 [BMY 7378]
effect of α1‐AR antagonist on PE‐induced IP3 production (α1‐AR; 5 minutes, n=3): could be inhibited

Molecule: Cc1ccc(N(CC2=NCCN2)c2cccc(O)c2)cc1 [phentolamine, Phentolamine]
effect of α1‐AR antagonist on PE‐induced IP3 production (α1‐AR; 5 minutes, n=3): could be inhibited

Molecule: CNC[C@H](O)c1cccc(O)c1 [PE, Phenylephrine]
increase of cellular IP3 concentrations on PE stimulation after NT siRNA (α1‐AR; hVSMCs incubated with NT siRNA, Figure 5D, n=4): 4.8 fold
increase of cellular IP3 concentrations on PE stimulation (α1‐AR; hVSMCs without siRNA, 5 minutes, Figure 2B, n=3): 5.3 fold

Molecule: YILNLAIADLWVVLTIPVWVVDDD [TM2]
effect of TM peptide on PLA signals for ACKR3:CXCR4 (ACKR3:CXCR4): reduced after incubation with all TM peptide analogs (TM2>TM4>TM7)
effect of TM peptide on PLA signals for ACKR3:α1A‐AR (ACKR3:α1A‐AR): did not affect signals for ACKR3:α1A‐AR complexes
effect of TM peptide on PLA signals for CXCR4:α1D‐AR (CXCR4:α1D‐AR): did not affect signals for CXCR4:α1D‐AR complexes
effect of TM peptide on PLA signals for ACKR3:α1D‐AR (ACKR3:α1D‐AR): significantly reduced PLA signals
effect of TM peptide on PLA signals for ACKR3:α1B‐AR (ACKR3:α1B‐AR): significantly reduced PLA signals
effect of TM peptide on PE‐induced β‐arrestin 2 recruitment to α1b‐AR (α1b‐AR): did not inhibit β‐arrestin 2 recruitment to recombinant α1b‐AR on PE stimulation
effect of TM peptide on PLA signals for CXCR4:α1B‐AR (CXCR4:α1B‐AR): increased signals for CXCR4:α1B‐AR complexes
activation of ACKR3 by TM peptide (β‐arrestin 2 recruitment) (ACKR3; peptide alone, Figure 9A): without intrinsic agonist activity within the tested range of concentrations

Molecule: COc1cc2nc(N3CCN(C(=O)c4ccco4)[C@H]4CCCC[C@H]43)nc(N)c2cc1OC (racemic) [cyclazosin, Cyclazosin]
effect of α1‐AR antagonist on PE‐induced IP3 production (α1‐AR; 5 minutes, n=3): could be inhibited

Molecule: VVCILWLLAFCVSLPDTYYLDD [TM4]
effect of TM peptide on potency of PE to induce vasoconstriction (significance) (rat mesenteric arteries [2]): P>0.05 versus vehicle
effect of TM peptide on PLA signals for ACKR3:CXCR4 (ACKR3:CXCR4): reduced after incubation with all TM peptide analogs (TM2>TM4>TM7)
effect of TM peptide on PLA signals for ACKR3:α1A‐AR (ACKR3:α1A‐AR): without affecting ACKR3:α1A/D‐AR interactions
effect of TM peptide on PLA signals for CXCR4:α1D‐AR (CXCR4:α1D‐AR): did not affect signals for CXCR4:α1D‐AR complexes
effect of TM peptide on PLA signals for ACKR3:α1D‐AR (ACKR3:α1D‐AR): without affecting ACKR3:α1A/D‐AR interactions
effect of TM peptide on PLA signals for ACKR3:α1B‐AR (ACKR3:α1B‐AR): reduced PLA signals for ACKR3:α1B‐AR complexes
effect of TM peptide on PLA signals for CXCR4:α1B‐AR (CXCR4:α1B‐AR): increased signals for CXCR4:α1B‐AR complexes

EC50 (ACKR3; read-out: EC50 for β‐arrestin 2 recruitment to ACKR3, agonist, luminescence, Figure 2A, mean±SEM): 16.5 ± 4.9 nM
Molecule: CXCL11: natural ACKR3 agonist; chemokine, from Protein Foundry

Molecule: DDDLHVTQCLSLVHCCVNPVLYSFIN [TM7]
effect of TM peptide on potency of PE to induce vasoconstriction (significance) (rat mesenteric arteries [2]): P>0.05 versus vehicle
effect of TM peptide on PLA signals for ACKR3:CXCR4 (ACKR3:CXCR4): reduced after incubation with all TM peptide analogs (TM2>TM4>TM7)
effect of TM peptide on PLA signals for ACKR3:α1A‐AR (ACKR3:α1A‐AR): significantly increased the number of PLA signals for ACKR3:α1A‐AR complexes
effect of TM peptide on PLA signals for CXCR4:α1D‐AR (CXCR4:α1D‐AR): did not significantly affect signals
effect of TM peptide on PLA signals for ACKR3:α1D‐AR (ACKR3:α1D‐AR): did not alter signals
effect of TM peptide on PLA signals for ACKR3:α1B‐AR (ACKR3:α1B‐AR): did not alter signals
effect of TM peptide on PLA signals for CXCR4:α1B‐AR (CXCR4:α1B‐AR): did not significantly affect signals
